In ChEMBL document CHEMBL4392884, “Sesquiterpene Lactones from Artemisia argyi: Absolute Configuration and Immunosuppressant Activity” (J Nat Prod, 2019):

Legend:
T-cell [1] = test: Immunosuppressant activity in human T lymphocytes assessed as inhibition of anti-human CD3 and anti-human CD28 monoclonal antibody-induced T lymphocyte proliferation incubated for 72 hrs by FACS analysis; format: functional, cell-based
How it was run: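 Stimulated human T lymphocytes were exposed to compounds over 0.01−30 μg/mL. Proliferation was read by FACS, with forward and side scatter used to score antiproliferative activity and cytotoxicity together. Three independent experiments were run, expressed as mean ± standard deviation relative to the untreated, stimulated control.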

T-cell [2] = test: Toxicity in anti-human CD3 and anti-human CD28 monoclonal antibody-stimulated human T lymphocytes assessed as induction of apoptosis at 3 times antiproliferative IC50 incubated for 48 hrs by annexin V-FITC and propidium iodide staining based FACS analysis

| SMILES | IC50 (T-cell [1]) | Activity (T-cell [2]) |
| --- | --- | --- |
| C=C1C(=O)O[C@@H]2[C@@H]3[C@@]4(C=C[C@@]3(C)[C@@]3(C4)C(=O)O[C@@H]4[C@H]5C(C)=CC(=O)C5=C(C)C[C@H](OC(C)=O)[C@H]43)[C@](C)(O)CC[C@@H]12 | 3.2 µM | – |
| C=C1[C@@H](OC(C)=O)C[C@@H](O)[C@]2(C)CCC3=C(COC(C)=O)C(=O)O[C@@H]3[C@@H]12 | 13.8 µM | – |
| C=C1C(=O)O[C@H]2[C@H]1[C@@H](OC(C)=O)CC(C)=C1C[C@H]3O[C@@]3(C)[C@@H]12 | 1.9 µM | Non-Toxic |
| C=C1C(=O)O[C@H]2[C@H]1CC[C@@](C)(O)[C@@]13O[C@@H]1[C@@H]1O[C@]1(C)[C@H]23 | 3.7 µM | – |
| C=C1C(=O)O[C@H]([C@H]2C(=O)C=C[C@@]2(C)O)[C@H]1CCC(C)=O (relative stereo) | 1.2 µM | – |
| C=C1C(=O)O[C@H]([C@@H]2C(=O)C=C[C@]2(C)O)[C@H]1CCC(C)=O (relative stereo) [SECOTANAPARTHOLIDE B] | 1 µM | – |
| C=C1C(=O)O[C@H]2[C@H]1CC[C@@](C)(O)[C@]13O[C@H]1[C@H]1O[C@@]1(C)[C@H]23 [ARTECANIN] | 2.7 µM | – |
| COc1ccc(-c2cc(=O)c3c(O)c(OC)c(O)cc3o2)cc1OC [EUPATILIN] | 11.7 µM | – |
| COc1cc(-c2cc(=O)c3c(O)c(OC)c(O)cc3o2)ccc1O [JACEOSIDINE] | 5.8 µM | – |
| C=C1C(=O)O[C@@H]2[C@H]3C(C)=CC[C@@H](O)[C@]3(C)CC[C@@H]12 [SANTAMARIN] | 19.6 µM | – |
